Wee1 degr inh: blocks degradation of human Wee1 kinase | 220,000 compounds, 1.2% hits | P30291 | reporter increase, % at 5 µM | HeLa Luc-Wee1K328M stability, luciferase luminescence; 100% = proteasome inhibitor MG132 effect;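 active means activation above the mean of all tested compounds plus 3 SD, set per screening run, cut at about 8.8% in these data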;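 further: cells exposed to compound for 20 h before luminescence read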
Hck Nef HTS: human Hck-Nef kinase inhibition | P08631 | Recombinant Hck-YEEI plus Nef, Z-Lyte FRET kinase assay | inhibition, % at 20 µM | 220,000 compounds, 0.68% hits | AID 463187;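 active means Hck-Nef kinase inhibition above about 50%, limit read from the data; inactive means inhibition below that limit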
14-3-3 Bad PPI: disrupts binding of bovine 14-3-3 zeta to phospho-Bad peptide; P63103; TR-FRET 14-3-3zeta/Dy647-pBad peptide displacement, 1 h; inhibition, % at 21.7 µM; 220,000 compounds, 0.71% hits;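 active means inhibition above about 70%, limit read from the data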
Mdm2 ligase inh: inhibitors of human Mdm2 E3 ubiquitin ligase. signal enhancement, % at 5 µM. AID 1230. Q00987. 210,000 compounds, 0.11% hits. cell-based MDM2 ubiquitination luciferase reporter, 2 h; 0 = plate control, 100 = twice control, blank-subtracted;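 active means signal enhancement of 30% or more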;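 further: luminescence tracks abundance of the self-degrading MDM2-luciferase fusion protein; higher signal means inhibition of MDM2 E3 ligase activity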
Target sequence (Q00987 whole entry, looked up, the tested form may be a part): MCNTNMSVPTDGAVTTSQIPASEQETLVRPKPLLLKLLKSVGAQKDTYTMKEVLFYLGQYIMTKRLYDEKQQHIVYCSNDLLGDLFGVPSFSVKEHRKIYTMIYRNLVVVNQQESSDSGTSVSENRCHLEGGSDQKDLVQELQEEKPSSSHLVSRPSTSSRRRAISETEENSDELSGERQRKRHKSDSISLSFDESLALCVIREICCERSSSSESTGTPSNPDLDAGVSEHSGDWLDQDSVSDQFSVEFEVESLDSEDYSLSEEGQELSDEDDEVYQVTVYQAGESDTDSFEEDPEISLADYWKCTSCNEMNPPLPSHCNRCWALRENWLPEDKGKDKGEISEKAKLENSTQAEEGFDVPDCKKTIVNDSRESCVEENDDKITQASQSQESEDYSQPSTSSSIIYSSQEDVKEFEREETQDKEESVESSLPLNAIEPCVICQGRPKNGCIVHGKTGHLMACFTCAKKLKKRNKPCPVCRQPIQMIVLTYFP
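Material: Stable MDM2–luciferase fusion reporter cells | Amount: 2000 cells seeded into each well | Dosing: One concentration, 5 µM, with 0.2% DMSO | Incubation: 4 h cell settling then 2 h compound exposure, 37 °C | Measured by: Luciferase luminescence | Read-out basis: % enhancement relative to plate controls after blank subtraction | Benchmarks: Control and blank well means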
Tb hexokinase: T. brucei hexokinase 1 inhibition | recombinant TbHK1, G6PDH-coupled NADH A340 | inhibition, % at 10 µM | 220,000 compounds, 0.11% hits | AID 1430;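 active means inhibition of 50% or more in the single-dose primary screen; inactive means inhibition below 50%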
G6PDH ctr: Leuconostoc glucose-6-phosphate dehydrogenase inhibition, counter-screen; purified G6PDH, NADH absorbance, 1 h; shares compounds with Tb hexokinase; inhibition, % at 10 µM; 210 compounds, 7% hits; AID 2516;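 active means at least 50% inhibition in the glucose-6-phosphate dehydrogenase coupled counterscreen; inconclusive means no clear call, values can overlap the other calls; inactive means inhibition below 50%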
TbHK1 rescreen: T. brucei hexokinase 1 inhibition, rescreen. shares compounds with Tb hexokinase. inhibition, % at 10 µM. 210 compounds, 10% hits. AID 2560. recombinant TbHK1, G6PDH-coupled NADH A340 absorbance;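 active means inhibition of at least 50% in both of the two screening runs; inconclusive means at least 50% in one run, below 50% in the other; inactive means inhibition below 50% in both runs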
Hck Nef conf: Hck-Nef kinase inhibition, confirmation. calls only at 10 µM. 1,300 compounds, 28% hits. Recombinant Hck-YEEI:Nef, Z-Lyte FRET kinase assay. AID 463188. shares compounds with Hck Nef HTS;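 active means average inhibition of at least 50%, with Z-scores no higher than 3 in both the phospho-tyrosine peptide and fluorescence counterscreens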
Each line names hits and unclear results; the compound was inactive in the other large screens (follow-up assays come after a bar, where shown); [ ] = another dose, or the depositor's remark. In the library only some 2.7% were active in any assay of this set; here they are far more common.

Cc1ccc(NS(=O)(=O)c2cc(NC(=O)c3cc4c(s3)CCCC4)ccc2C)c(C)c1	none (no result: Mdm2 ligase inh)
O=P(Cc1cc(Br)cc(Br)c1OCCO)(c1ccccc1)c1ccccc1	none
COc1ccc(CCCC(=O)N/N=C/c2cccc(OC)c2O)cc1C	Tb hexokinase 63.4 | G6PDH ctr inactive | TbHK1 rescreen inactive
CC(C)(C)c1[nH]nc2c1C(c1ccco1)C(C#N)=C(N)O2 (stereo not given)	none
COc1ccc(CC/C(=N\O)C2(O)CCCCC2)cc1	Tb hexokinase 73.7 | G6PDH ctr inactive | TbHK1 rescreen inactive
COc1ccc(C(=O)NNC(=S)NC(=O)c2ccco2)cc1	none
COc1ccc2nc(N3C(=O)/C(=C/c4ccc(Cl)cc4)NC3=S)sc2c1	14-3-3 Bad PPI 72.3[fluorescence artefact?], Tb hexokinase 50.1 | G6PDH ctr inactive | TbHK1 rescreen inactive
CC1CCC(NC(=O)c2ccc(CS(=O)(=O)Cc3ccccc3F)o2)CC1 (stereo not given)	Tb hexokinase 61.4 | G6PDH ctr inactive | TbHK1 rescreen inactive
CCn1c(SCC(=O)Nc2ccc(-c3nc4ccc(C)cc4s3)cc2)nnc1-c1ccccc1	Hck Nef HTS 61.6, 14-3-3 Bad PPI 91.0[fluorescence artefact?] | Hck Nef conf active
CCC1(C)Cc2c(C#N)c(N)sc(=S)c2CO1 (stereo not given)	Tb hexokinase 82.7 | G6PDH ctr 72.5 | TbHK1 rescreen inconclusive
COc1ccc(NC(=O)C/C(C)=N/NC(=O)C(=O)Nc2cccc(Cl)c2C)c(OC)c1	none
CC[n+]1ccc(C)c2cc(SC(F)(F)F)ccc21	Hck Nef HTS 72.3 | Hck Nef conf inactive
NC(Cc1ccc(Oc2ccc(O)cc2)cc1)C(=O)O (stereo not given)	none (no result: Mdm2 ligase inh)
CCCCCCCCC[n+]1cccc2c3ccccc3ccc21	none
C/C(=C/CCC(C)[C@H]1CC[C@@]2(C)C3=C(CC[C@]12C)[C@@]1(C)CCC(=O)C(C)(C)[C@@H]1CC3)C(=O)O (stereo not given in full)	Hck Nef HTS 100.4, Tb hexokinase 67.2 (no result: Mdm2 ligase inh) | G6PDH ctr inactive | TbHK1 rescreen 86.3 | Hck Nef conf active
CC(=O)C1C(c2ccc(O)cc2)NC(=O)NC1(O)C(F)(F)F (stereo not given)	none (no result: Wee1 degr inh)
Cc1nc(=O)c(-c2ccccc2)c(C)n1CCO	none
C1CCN=C(Nc2nn[nH]n2)CC1	14-3-3 Bad PPI 70.6, Tb hexokinase 54.8 | G6PDH ctr inactive | TbHK1 rescreen inactive
C/C(N)=C(/C#N)C(=O)CSc1nc2ccccc2c(=O)n1Cc1ccc(C)cc1	Hck Nef HTS 55.4 | Hck Nef conf inactive
CCOc1ccc(Br)cc1S(=O)(=O)Nc1cccc(S(=O)(=O)N(C)c2ccccc2)c1	none
Cc1ccc(Sc2ccc(NC(=O)CCl)cc2)cc1C	none
O=c1/c(=C\c2cc([N+](=O)[O-])cc([N+](=O)[O-])c2O)sc2nc3ccccc3n12	Hck Nef HTS 70.8, 14-3-3 Bad PPI 75.0, Tb hexokinase 60.4 | Hck Nef conf active
COc1cc(CNCCN(C)C)c(Br)cc1OC1CCCC1	none
O=C(CCC(=O)Nc1ccc(Oc2ccccc2)cc1)NCCO	Tb hexokinase 50.3 | G6PDH ctr inactive | TbHK1 rescreen inactive
CC(=O)c1cccc(NC(=O)Cn2nc(-c3ccc(Cl)cc3)ccc2=O)c1	none
CCOC(=O)C1=C(C)C/C(=N\NC(=O)c2ccccc2O)CC1	none
CCn1c(C)cc(/C=C2/SC(=O)N(C(C)C(=O)OC)C2=O)c1C (stereo not given)	none
COc1ccccc1N1CCN(C(=O)CSc2nc(C)c(C)c(=O)[nH]2)CC1	Hck Nef HTS 65.8 | Hck Nef conf inactive
Cc1ccc(S(=O)(=O)Nc2ccc(N(C)C)cc2)cc1	Hck Nef HTS 85 | Hck Nef conf inactive
COc1ccc(C2(C)NC(=O)N(Cc3cc(Cl)cc4c3OCOC4)C2=O)cc1OC (stereo not given)	Tb hexokinase 52.9 | G6PDH ctr inactive | TbHK1 rescreen inactive
CCOc1cc(/C=N/NC(=S)Nc2ccccc2C(F)(F)F)ccc1OCC(=O)N1CCOCC1	none
CCS(=O)(=O)N1CCC(C(=O)NCCN2CCN(Cc3ccccc3)CC2)CC1	Tb hexokinase 50.3 | G6PDH ctr inactive | TbHK1 rescreen inactive
Cc1nn(C)c(C)c1C(=O)NN	Tb hexokinase 53.7 | G6PDH ctr inactive | TbHK1 rescreen inactive
COC(=O)c1ccccc1NC(=O)CCS(=O)(=O)c1ccc(Br)cc1	14-3-3 Bad PPI 80.9, Tb hexokinase 62.4 | G6PDH ctr inactive | TbHK1 rescreen 67.2
CCOc1ccc(/C(O)=C2/C(=O)C(=O)N(c3ncccn3)C2c2ccccc2)cc1 (stereo not given)	none
COc1cccc(C(=O)N2CCSC2=S)c1	Tb hexokinase 56.9 | G6PDH ctr inactive | TbHK1 rescreen inactive
C=CCn1c(C)cc(C(=O)Cn2ncc(Cl)c(Cl)c2=O)c1C	Hck Nef HTS 53 | Hck Nef conf inactive
Cc1cccc(NC(=O)c2cc3c(=O)n4ccccc4nc3n(CC(C)C)c2=N)c1	none
O=C(Nc1ccc(F)cc1F)Nc1ccc(F)cc1F	none
CC(=O)C1C(c2ccc(F)cc2)NC(=O)NC1(O)C(F)(F)F (stereo not given)	Tb hexokinase 50.6 | G6PDH ctr inactive | TbHK1 rescreen inactive
N#Cc1ncn(-c2ccc(Oc3ccccc3)cc2)c1N	Hck Nef HTS 74 | Hck Nef conf inactive
Cc1ccc2nc(-c3ccccc3)c(-c3ccccc3)nc2c1	none
CCOc1cccc2c1OC1(C)CC2NC(=O)N1c1cccc(F)c1 (stereo not given)	Tb hexokinase 56.9 | G6PDH ctr inactive | TbHK1 rescreen inactive
CC(=O)Oc1ccc2ccc(=O)oc2c1	Hck Nef HTS 122
COc1ccc(C2=CC3=C(Br)C(=O)C(C)(OC(=O)C4CCCC4)C(=O)C3=CO2)cc1 (stereo not given)	Hck Nef HTS 82.1 (no result: Wee1 degr inh) | Hck Nef conf active
O=C(O)CN1CCN(Cc2ccccc2F)C1=O	none
C=CCOc1ccc(Br)cc1/C=C1/SC(=Nc2ccc(C(=O)O)cc2)NC1=O	Hck Nef HTS 58.7 | Hck Nef conf active
COc1ccc(Br)cc1C(=O)NC(=S)Nc1ccc(Cl)c(C(=O)O)c1	none
